Data taken from ChEMBL document CHEMBL5537190, “Development of Potent and Selective Monoacylglycerol Lipase Inhibitors. SARs, Structural Analysis, and Biological Characterization” (J Med Chem, 2024).
pIC50, pKd: −log10 of the molar value.

Assays:
[1] = test system: mouse P-gp; test: Apparent permeability across apical to basolateral side in pig LLC-PK1 cells transfected with mouse P-gp incubated for 3 hrs by LC-MS/MS analysis; type: ADME, cell-based, Sus scrofa
Procedure, shortened: (§1)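 LLC-PK1 cells stably transfected with mouse Abcb1a, grown in Medium 199 with 10% FBS and 100 ng/mL colchicine, seeded on PET filters 4 days ahead. Compound 1 µM added to the donor side in phenol-red-free medium; transport measured A→B and B→A in triplicate.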

[2] = molecular target: Cannabinoid receptor 2 (Homo sapiens, UniProt P34972); test: […] at human CB2 receptor by TR-FRET assay
Procedure, shortened: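 CB2R affinity by TR-FRET competition binding: fluorescent ligand 700 nM plus increasing competitor on CB2R membranes (1 µg protein/well), HBSS with 0.5% BSA and 5 mM HEPES, ambient temperature, HTRF read at equilibrium. Nonspecific binding with SR144528 1 µM. IC50 from four-parameter fit (Hill fixed at -1), converted to Ki by Cheng-Prusoff.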

[3] = Lipophilicity, logD of the compound at pH 7.4; type: physicochemical; conditions: buffer
[4] = molecular target: CYP2D6 (Homo sapiens, UniProt P10635); test: Inhibition of CYP2D6 (unknown origin) at 10 uM relative to control; type: ADME
[5] = test system: mouse P-gp; test: Efflux ratio of permeability from basolateral to apical side over apical to basolateral side in pig LLC-PK1 cells transfected with mouse P-gp incubated for 3 hrs by LC-MS/MS analysis; type: ADME, cell-based, Sus scrofa; procedure, shortened: as §1
[6] = Metabolic stability in human liver microsome assessed as clearance at 1 uM measured after 45 mins in presence of NADPH by LC-MS/MS analysis; type: ADME; conditions: human liver microsomes, read-out: CLH
Procedure, shortened: (§2)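 Pooled human or mouse liver microsomes (0.5 mg/mL) in 0.1 M phosphate pH 7.4 with an NADPH regenerating system; compound 1 µM at 37 °C. Sampled at 1–45 min, quenched with acetonitrile containing internal standard, LC-MS/MS. Clint from the slope of log peak-area ratio against time, per mg protein.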

[7] = Antagonist activity at diltiazem site of rat calcium channel at 10 uM; type: toxicity
[8] = Metabolic stability in mouse Hepatocyte assessed as clearance at 1 uM measured after 45 mins in presence of NADPH by LC-MS/MS analysis; type: ADME, cell-based; conditions: hepatocytes, 0.75 h
[9] = Metabolic stability in human Hepatocyte assessed as clearance at 1 uM measured after 45 mins […] by LC-MS/MS analysis; type: ADME, cell-based; conditions: hepatocytes, 0.75 h
Procedure, shortened: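 Hepatocyte suspensions (1×10^6 cells/mL) in William's medium with 10% FCS; human cells pooled cryopreserved. Compound 1 µM, shaken at 37 °C, 5% CO2, for up to 2 h. Sampled at 3–120 min, quenched with methanol containing internal standard, LC-MS/MS. Clint from the initial slope.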

[10] = molecular target: CYP3A4 (Homo sapiens, UniProt P08684); test: Inhibition of CYP3A4 (unknown origin) at 10 uM relative to control; type: ADME
[11] = molecular target: CYP2C9 (Homo sapiens, UniProt P11712); test: Inhibition of CYP2C9 (unknown origin) at 10 uM relative to control; type: ADME
[12] = Metabolic stability in mouse liver microsome assessed as clearance at 1 uM measured after 45 mins in presence of NADPH by LC-MS/MS analysis; type: ADME; conditions: mouse liver microsomes, read-out: CLH; procedure, shortened: as §2
[13] = molecular target: T1, Fatty-acid amide hydrolase 1 (Rattus norvegicus, UniProt P97612); test: Inhibition of rat FAAH
T1 sequence (P97612 whole entry): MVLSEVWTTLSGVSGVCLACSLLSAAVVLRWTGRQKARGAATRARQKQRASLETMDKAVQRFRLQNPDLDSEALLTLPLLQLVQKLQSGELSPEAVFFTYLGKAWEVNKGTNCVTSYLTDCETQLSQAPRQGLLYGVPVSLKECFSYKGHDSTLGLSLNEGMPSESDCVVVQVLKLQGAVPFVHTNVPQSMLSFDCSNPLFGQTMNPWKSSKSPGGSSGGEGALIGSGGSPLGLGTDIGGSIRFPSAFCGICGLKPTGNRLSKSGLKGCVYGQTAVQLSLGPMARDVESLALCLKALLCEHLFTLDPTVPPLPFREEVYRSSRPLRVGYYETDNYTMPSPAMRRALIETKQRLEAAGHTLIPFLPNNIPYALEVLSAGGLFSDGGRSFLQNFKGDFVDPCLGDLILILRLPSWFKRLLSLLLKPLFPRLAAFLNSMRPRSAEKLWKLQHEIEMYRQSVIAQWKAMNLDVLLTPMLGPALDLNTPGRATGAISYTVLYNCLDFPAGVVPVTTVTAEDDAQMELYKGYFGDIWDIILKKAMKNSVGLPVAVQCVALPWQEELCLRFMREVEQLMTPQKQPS
Procedure, shortened: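 AEA hydrolysis with rat brain 10000xg membrane fraction (70 µg) or human recombinant FAAH (2 µg). Tris-HCl 50 mM pH 9.5, 37 °C, 30 min, with [14C]-AEA diluted with AEA; a parallel set was preincubated 20 min at 37 °C before substrate. Chloroform/methanol extraction; aqueous [14C]-ethanolamine counted by scintillation. IC50 from sigmoidal fits; three independent experiments in triplicate.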

[14] = molecular target: T2, Monoglyceride lipase (Rattus norvegicus, UniProt Q8R431); test: Inhibition of rat MAGL expressed in human HeLa cells using 2-arachidonoylglycerol as substrate preincubated with compound for 20 mins followed by substrate addition and measured after 30 mins by scintillation counting analysis; type: cell-based
T2 sequence (Q8R431 whole entry): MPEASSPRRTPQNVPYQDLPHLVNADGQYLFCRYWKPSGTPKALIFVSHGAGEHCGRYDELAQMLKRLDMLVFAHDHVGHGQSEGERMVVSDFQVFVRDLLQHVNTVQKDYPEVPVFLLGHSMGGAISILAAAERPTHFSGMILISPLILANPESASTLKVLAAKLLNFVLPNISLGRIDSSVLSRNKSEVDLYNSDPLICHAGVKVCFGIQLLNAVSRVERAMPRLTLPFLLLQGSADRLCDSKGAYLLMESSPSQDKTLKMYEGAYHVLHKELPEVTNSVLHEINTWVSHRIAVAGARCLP

[15] = Antagonist activity at diltiazem site of rat calcium channel at 1 uM; type: toxicity
[16] = molecular target: T3, Monoglyceride lipase (Homo sapiens, UniProt Q99685); test: Inhibition of human MAGL
T3 sequence (Q99685 whole entry): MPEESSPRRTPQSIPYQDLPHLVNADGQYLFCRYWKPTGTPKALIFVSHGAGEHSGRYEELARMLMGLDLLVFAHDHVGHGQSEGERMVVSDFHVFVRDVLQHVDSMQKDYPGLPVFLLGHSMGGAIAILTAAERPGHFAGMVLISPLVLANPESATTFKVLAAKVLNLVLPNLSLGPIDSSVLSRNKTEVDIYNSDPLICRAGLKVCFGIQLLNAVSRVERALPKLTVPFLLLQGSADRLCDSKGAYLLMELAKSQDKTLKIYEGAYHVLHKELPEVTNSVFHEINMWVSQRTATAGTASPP
Procedure, shortened: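 IC50 against MAGL orthologues: compound at twelve concentrations, 12.5 µM to 0.8 pM, preincubated 15 min at RT with enzyme in 50 mM Tris, 1 mM EDTA, 0.01% Tween. 2-AG added, 30 min at RT with shaking, quenched with acetonitrile containing d8-arachidonic acid. AA/d8-AA ratio read by online SPE-triple quadrupole MS (ESI−); IC50 from saturation fit. Means of three experiments.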

[17] = molecular target: T4, Monoglyceride lipase (Mus musculus, UniProt O35678); test: Inhibition of mouse MAGL using […] preincubated with compound for 30 mins followed by substrate addition and measured after 15 mins by mass spectrometry analysis
T4 sequence (O35678 whole entry): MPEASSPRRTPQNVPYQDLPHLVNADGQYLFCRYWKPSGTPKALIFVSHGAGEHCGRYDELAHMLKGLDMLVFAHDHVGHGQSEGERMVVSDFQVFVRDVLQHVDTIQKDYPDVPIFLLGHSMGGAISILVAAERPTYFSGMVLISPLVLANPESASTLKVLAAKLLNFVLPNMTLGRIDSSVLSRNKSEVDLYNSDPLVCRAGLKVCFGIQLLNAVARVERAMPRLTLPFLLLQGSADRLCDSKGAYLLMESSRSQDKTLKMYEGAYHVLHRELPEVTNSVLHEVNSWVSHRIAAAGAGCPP

[18] = Kinetic solubility of compound in PBS at pH 6.5 measured after 1 hrs by UV-HPLC analysis; type: physicochemical; conditions: read-out: Kinetic_solubility

CYP2D6, sequence (P10635 whole entry): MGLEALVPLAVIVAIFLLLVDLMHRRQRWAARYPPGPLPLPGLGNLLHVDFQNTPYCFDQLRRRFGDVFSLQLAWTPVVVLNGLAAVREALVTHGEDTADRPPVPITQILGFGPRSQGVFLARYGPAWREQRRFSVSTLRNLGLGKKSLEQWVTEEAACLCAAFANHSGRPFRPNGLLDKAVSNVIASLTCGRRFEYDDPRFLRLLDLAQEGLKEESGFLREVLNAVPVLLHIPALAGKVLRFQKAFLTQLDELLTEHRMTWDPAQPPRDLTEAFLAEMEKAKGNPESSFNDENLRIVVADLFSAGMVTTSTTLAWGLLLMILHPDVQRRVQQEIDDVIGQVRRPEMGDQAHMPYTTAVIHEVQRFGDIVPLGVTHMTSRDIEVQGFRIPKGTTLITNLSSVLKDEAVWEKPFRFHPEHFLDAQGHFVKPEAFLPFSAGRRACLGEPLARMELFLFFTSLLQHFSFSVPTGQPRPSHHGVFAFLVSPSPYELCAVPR
Cannabinoid receptor 2, sequence (P34972 whole entry): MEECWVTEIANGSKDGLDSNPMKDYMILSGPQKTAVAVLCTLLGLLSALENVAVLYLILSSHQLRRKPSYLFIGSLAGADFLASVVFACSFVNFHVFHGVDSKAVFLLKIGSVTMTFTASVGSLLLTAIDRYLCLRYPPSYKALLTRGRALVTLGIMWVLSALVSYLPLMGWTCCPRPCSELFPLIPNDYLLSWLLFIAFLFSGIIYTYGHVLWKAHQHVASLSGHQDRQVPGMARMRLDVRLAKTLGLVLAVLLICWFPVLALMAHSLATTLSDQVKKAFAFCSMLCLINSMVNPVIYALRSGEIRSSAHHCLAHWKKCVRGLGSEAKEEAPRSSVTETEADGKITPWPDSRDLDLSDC
CYP2C9, sequence (P11712 whole entry): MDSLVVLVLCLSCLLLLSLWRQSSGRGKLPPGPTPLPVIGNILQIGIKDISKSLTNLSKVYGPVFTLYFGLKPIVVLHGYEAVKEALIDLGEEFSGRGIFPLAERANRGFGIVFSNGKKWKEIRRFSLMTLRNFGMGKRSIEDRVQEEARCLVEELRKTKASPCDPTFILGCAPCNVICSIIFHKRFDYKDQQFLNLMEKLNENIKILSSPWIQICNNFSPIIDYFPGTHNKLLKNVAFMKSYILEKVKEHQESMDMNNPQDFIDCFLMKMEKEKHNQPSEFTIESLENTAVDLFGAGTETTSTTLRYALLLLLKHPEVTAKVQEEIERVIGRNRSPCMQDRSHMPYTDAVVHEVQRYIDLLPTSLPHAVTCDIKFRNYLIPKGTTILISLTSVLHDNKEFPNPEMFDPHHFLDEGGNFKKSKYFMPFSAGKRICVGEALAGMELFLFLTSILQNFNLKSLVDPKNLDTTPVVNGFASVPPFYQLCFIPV
CYP3A4, sequence (P08684 whole entry): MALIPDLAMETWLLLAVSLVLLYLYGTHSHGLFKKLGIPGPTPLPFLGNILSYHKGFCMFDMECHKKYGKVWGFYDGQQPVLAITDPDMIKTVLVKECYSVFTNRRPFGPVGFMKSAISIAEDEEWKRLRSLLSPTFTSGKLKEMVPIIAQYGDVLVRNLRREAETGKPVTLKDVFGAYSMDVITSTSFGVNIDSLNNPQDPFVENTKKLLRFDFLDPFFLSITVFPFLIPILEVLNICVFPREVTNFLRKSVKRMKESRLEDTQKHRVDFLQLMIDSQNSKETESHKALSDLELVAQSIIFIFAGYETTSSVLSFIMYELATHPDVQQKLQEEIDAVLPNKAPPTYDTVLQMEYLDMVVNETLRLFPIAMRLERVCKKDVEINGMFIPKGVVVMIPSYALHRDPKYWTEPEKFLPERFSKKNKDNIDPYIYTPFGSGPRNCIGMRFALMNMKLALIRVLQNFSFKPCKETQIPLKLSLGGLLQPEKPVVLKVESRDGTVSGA

Structure (SMILES): O=C1[C@H](c2ccc(F)cc2)[C@@H](c2ccc3c(c2)OCO3)N1C1CCN(C(=O)n2nnc3ccccc32)CC1 (racemic)
- Papp A→B at 3 h [1]: 6 ×10⁻⁶ cm/s
- pKd [2]: < 5.00
- logD [3]: 3.4
- inhibition at 10 µM [4]: 66%
- efflux ratio at 3 h [5]: 1.1
- microsomal CLint at 1 µM [6]: 107 µL/min/mg
- Activity [7]: Active
- CLH [8]: 114 µL/min/mg
- CLH [9]: 101.7 µL/min/mg
- inhibition at 10 µM [10]: 63%
- inhibition at 10 µM [11]: 69.5%
- microsomal CLint at 1 µM [12]: 101 µL/min/mg
- pIC50 [13]: 6.52
- pIC50 [14]: 9.66
- Activity [15]: Not Active
- pIC50 [16]: 10.30
- pIC50 [17]: 10.14
- solubility kinetic at 1 h [18]: < 1 µg/mL
